Assay results reported in ChEMBL document CHEMBL3997787, “New pyridazinone-4-carboxamides as new cannabinoid receptor type-2 inverse agonists: Synthesis, pharmacological data and molecular docking” (Eur J Med Chem, 2017).
pIC50, pKi: −log10 of the molar value.

Key:
Cannabinoid receptor 2 [1] = target: T1, Cannabinoid receptor 2 (Homo sapiens, UniProt P34972); test: Inverse agonist activity at human CB2 receptor expressed in HEK293 EBNA cell membranes after 30 mins by [35S]-GTPgammaS binding assay; type: functional
T1 sequence (P34972 whole entry): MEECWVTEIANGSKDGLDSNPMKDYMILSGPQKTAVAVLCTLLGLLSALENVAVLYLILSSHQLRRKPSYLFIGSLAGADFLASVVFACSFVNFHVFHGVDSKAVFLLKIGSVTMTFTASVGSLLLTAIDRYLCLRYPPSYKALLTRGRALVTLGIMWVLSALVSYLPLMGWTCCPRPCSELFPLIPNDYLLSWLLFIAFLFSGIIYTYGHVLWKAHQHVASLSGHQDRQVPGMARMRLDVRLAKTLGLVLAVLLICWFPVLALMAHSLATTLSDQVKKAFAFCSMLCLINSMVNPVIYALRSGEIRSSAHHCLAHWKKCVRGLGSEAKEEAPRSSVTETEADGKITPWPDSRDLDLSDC
Method in brief: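 Saponin-permeabilized CB2R membranes (5 µg/well) with 0.3 nM [35S]-GTPγS and 10 µM GDP in 20 mM HEPES, 100 mM NaCl, 10 mM MgCl₂, pH 7.4. Compounds at 10⁻¹² to 10⁻⁵ M, 30 min at 30 °C; nonspecific signal with 10 µM GTPγS. Filtered, washed with 10 mM sodium phosphate and counted. IC50 and Emax from curve fitting, mean ± SEM of at least three triplicate experiments.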

Cannabinoid receptor 2 [2] = target: T1, Cannabinoid receptor 2; test: Displacement of [3H]CP55940 from human CB2 receptor expressed in HEK293 EBNA cell membranes at 4 uM after 90 mins by liquid scintillation and luminescence counting method relative to control
Method in brief: (§1)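 Single-concentration screen (4 µM) on transfected-cell membranes with human CB1R (about 8 µg/well, 0.1 nM [³H]CP,55-940, pH 7.4 Tris/MgCl₂/EDTA/0.5 mg/mL BSA) or CB2R (1.33 µg/well, 0.15 nM radioligand, pH 7.5 Tris/MgCl₂/EGTA/1 mg/mL BSA). Incubated 90 min at 30 °C. Nonspecific binding defined with 10 µM WIN 55,212-2; 100% binding taken without compound. Filtered through PEI-soaked GF/C filters and counted.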

Homo sapiens = species: Homo sapiens; test: Selectivity ratio of Ki for human CB1 receptor to Ki for human CB2 receptor
Cannabinoid receptor 2 [3] = target: T1, Cannabinoid receptor 2; test: Displacement of [3H]CP55940 from human CB2 receptor expressed in HEK293 EBNA cell membranes after 90 mins by liquid scintillation and luminescence counting method; conditions: for pKi: read-out: Ki; for Ki: hek293
Cannabinoid receptor 1 [4] = target: T2, Cannabinoid receptor 1 (Homo sapiens, UniProt P21554); test: Displacement of [3H]CP55940 from human CB1 receptor expressed in HEK293 EBNA cell membranes after 90 mins by liquid scintillation and luminescence counting method; conditions: for pKi: read-out: Ki; for Ki: hek293
T2 sequence (P21554 whole entry): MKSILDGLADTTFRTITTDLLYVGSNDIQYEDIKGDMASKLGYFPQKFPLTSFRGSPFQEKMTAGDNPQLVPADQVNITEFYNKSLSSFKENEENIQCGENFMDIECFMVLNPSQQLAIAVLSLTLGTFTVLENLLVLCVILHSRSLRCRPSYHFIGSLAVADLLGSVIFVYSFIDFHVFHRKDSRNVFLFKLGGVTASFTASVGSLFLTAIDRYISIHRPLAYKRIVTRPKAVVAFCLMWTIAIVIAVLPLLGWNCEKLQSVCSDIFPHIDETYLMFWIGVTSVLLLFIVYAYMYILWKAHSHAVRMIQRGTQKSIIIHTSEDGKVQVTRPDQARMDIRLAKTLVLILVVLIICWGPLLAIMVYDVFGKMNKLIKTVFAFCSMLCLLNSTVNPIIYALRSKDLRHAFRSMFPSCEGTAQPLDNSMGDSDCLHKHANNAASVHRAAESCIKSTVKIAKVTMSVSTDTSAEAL

Cannabinoid receptor 1 [5] = target: T2, Cannabinoid receptor 1; test: Displacement of [3H]CP55940 from human CB1 receptor expressed in HEK293 EBNA cell membranes at 4 uM after 90 mins by liquid scintillation and luminescence counting method relative to control; method in brief: as §1

Ki (Cannabinoid receptor 2 [3]) | Ki (Cannabinoid receptor 1 [4]) | SMILES | Emax (Cannabinoid receptor 2 [1]) | pIC50 (Cannabinoid receptor 2 [1]) | inhibition (Cannabinoid receptor 2 [2]) | Ratio Ki (Homo sapiens) | pKi (Cannabinoid receptor 2 [3]) | pKi (Cannabinoid receptor 1 [4]) | inhibition (Cannabinoid receptor 1 [5])
 |  | C[C@H]1CC[C@@H](NC(=O)c2cc(-c3ccccc3)nn(Cc3ccc(F)cc3)c2=O)CC1 | -65.7% | 7.45 | > 70% | 20 | 8.24 | 6.94 | > 70%
 |  | Cc1cc(-c2cc(C(=O)NC34CC5CC(CC(C5)C3)C4)c(=O)n(Cc3ccc(F)cc3)n2)ccc1Cl |  |  | > 70% | > 1180 | 8.47 | < 5.40 | > 70%
Nd(Insoluble) | Nd(Insoluble) | Cc1ccc(Cn2nc(-c3ccc(Cl)c(C)c3)cc(C(=O)NC3CCCCCC3)c2=O)cc1 |  |  |  |  |  |  | 
 |  | Cc1cc(-c2cc(C(=O)NCCN3CCOCC3)c(=O)n(Cc3ccc(F)cc3)n2)ccc1Cl |  |  | > 70% | > 12.9 | 6.51 | < 5.40 | > 70%
Nd(Insoluble) | Nd(Insoluble) | Cc1ccc(Cn2nc(-c3ccc(Cl)c(C)c3)cc(C(=O)NC34CC5CC(CC(C5)C3)C4)c2=O)cc1 |  |  |  |  |  |  | 
 |  | Cc1ccc(Cn2nc(C(=O)N[C@@H]3C(C)(C)[C@@H]4CC[C@@]3(C)C4)cc2-c2ccc(Cl)c(C)c2)cc1 | -63.2% |  |  |  |  |  | 
Nd(Insoluble) | Nd(Insoluble) | O=C(NC12CC3CC(CC(C3)C1)C2)c1cc(-c2ccccc2)nn(Cc2ccc(F)cc2)c1=O |  |  |  |  |  |  | 
 |  | Cc1ccc(Cn2nc(-c3ccc(Cl)c(C)c3)cc(C(=O)NC3CCCCC3)c2=O)cc1 |  |  | > 70% | > 16.6 | 6.62 | < 5.40 | > 70%
 |  | Cc1cc(-c2cc(C(=O)N[C@@H]3C(C)(C)[C@@H]4CC[C@@]3(C)C4)c(=O)n(Cc3ccc(F)cc3)n2)ccc1Cl | -58.7% | 7.29 | > 70% | > 1540 | 8.59 | < 5.40 | > 70%
 |  | O=C(NC1CCCCCC1)c1c2c(nn(Cc3ccc(F)cc3)c1=O)-c1ccccc1C2 |  |  | > 70% |  | < 5.40 | < 5.40 | > 70%
 |  | Cc1cc(-c2cc(C(=O)N[C@H]3CC[C@@H](C)CC3)c(=O)n(Cc3ccc(F)cc3)n2)ccc1Cl | -43.8% | 7.68 | > 70% | > 2000 | 8.70 | < 5.40 | > 70%
 |  | O=C(NC1CCCCC1)c1cc(-c2ccccc2)nn(Cc2ccc(F)cc2)c1=O |  |  | > 70% | 11 | 7.36 | 6.33 | > 70%
 |  | C[C@H]1CC[C@H](NC(=O)c2cc(-c3ccccc3)nn(Cc3ccc(F)cc3)c2=O)CC1 |  |  | > 70% | 5 | 7.18 | 6.49 | > 70%
 |  | O=C(NC1CCCCCC1)c1cc(-c2ccccc2)nn(Cc2ccc(F)cc2)c1=O |  |  | > 70% | 2 | 7.80 | 7.48 | > 70%
 |  | Cc1cc(-c2cc(C(=O)NC3CCCCCC3)c(=O)n(Cc3ccc(F)cc3)n2)ccc1Cl |  |  | > 70% | > 816 | 8.31 | < 5.40 | > 70%
 |  | Cc1cc(-c2cc(C(=O)NC3CCCCC3)c(=O)n(Cc3ccc(F)cc3)n2)ccc1Cl | -60.7% | 7.60 | > 70% | > 851 | 8.33 | < 5.40 | > 70%
 |  | Cc1cc(-c2cc(C(=O)N[C@H]3CC[C@H](C)CC3)c(=O)n(Cc3ccc(F)cc3)n2)ccc1Cl |  |  | > 70% | > 444 | 8.05 | < 5.40 | > 70%
